Source: ChEMBL document CHEMBL1122737, “5-[(Aminoalkyl)amino]-substituted anthra[1,9-cd]pyrazol-6(2H)-ones as novel anticancer agents. Synthesis and biological evaluation” (1984)

Legend:
P388 [1] = assay: Evaluated in vivo for the antitumor activity against P388 leukemia cells at a dose of 50 mg/kg (single injection) and 100 mg/kg (Total ); format: functional, Mus musculus
Method in brief: (§1)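 Murine P388 leukemia, drug given ip on a q04d × 02 schedule (a slightly modified NCI protocol). Dose is listed per injection and as a total. Read-out is % T/C survival. Mice alive at 30 days count as cured and are left out of % T/C. Cured/tested counts are reported.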

P388 [2] = assay: in vivo for the antitumor activity against P388 leukemia cells at a dose of 100 mg/kg (single injection) and 200 mg/kg (Total); format: functional, Mus musculus; method in brief: as §1
P388 [3] = assay: In vivo antitumor activity against P388 leukemia cells at a dose of 25 mg/kg as a single injection and 50 mg/kg as a total; format: functional, Mus musculus; method in brief: as §1
L1210 = assay: Antitumor activity against L1210 lymphocytic cells in vitro; format: functional; details: Mus musculus, read-out: ID50 (the source's name)
[4] = In vivo antitumor activity at a single dose of 6.5 mg/kg & 18.8 mg/kg total against mammary adenocarcinoma 16C to assess tumor growth delay (T-C); format: functional, Mus musculus
Method in brief: (§2)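 Mammary adenocarcinoma 16C is implanted sc in mice on day 0. Treatment is iv on days 1, 5 and 9, with dose per injection and total. Tumors are measured in two dimensions three times weekly to give growth delay (T − C, days) and gross log kill. Cured mice are excluded from these calculations.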

P388 [5] = assay: In vivo antitumor activity against P388 leukemia cells at a dose of 12.5 mg/kg (single injection) and 25 mg/kg (Total ); format: functional, Mus musculus; method in brief: as §1
[6] = In vivo antitumor activity at a single dose of 6.5 mg/kg & 18.8 mg/kg total against mammary adenocarcinoma 16C; format: functional, Mus musculus
Method in brief: (§3)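 Mice were inoculated sc with mammary adenocarcinoma 16C on day 0 and given the agent (as the dihydrochloride salt) iv on days 1, 5 and 9. Tumors were measured in two dimensions three times weekly. Tumor growth delay (T − C, days) and gross log kill were derived, with cured mice excluded from these calculations.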

[7] = In vivo antitumor activity at a single dose of 12.5 mg/kg & 37.5 mg/kg total against mammary adenocarcinoma 16C to assess tumor growth delay (T-C); format: functional, Mus musculus; method in brief: as §2
[8] = In vivo antitumor activity at a single dose of 12.5 mg/kg & 37.5 mg/kg total against mammary adenocarcinoma 16C; format: functional, Mus musculus; method in brief: as §3
[9] = Compound was evaluated in vivo for the antitumor activity at a dose of 2.5 mg/kg & 7.5 mg/kg against mammary adenocarcinoma 16C to assess tumor growth delay (T-C); format: functional, Mus musculus; method in brief: as §2
[10] = In vivo antitumor activity at a single dose of 1.25 mg/kg & 3.75 mg/kg total against mammary adenocarcinoma 16C
[11] = Compound was evaluated in vivo for the antitumor activity at a dose of 1.25 mg/kg & 3.75 mg/kg against mammary adenocarcinoma 16C to assess tumor growth delay (T-C).; format: functional, Mus musculus; method in brief: as §2
P388 [12] = assay: In vivo antitumor activity against P388 leukemia cells at a dose of 1.5 mg/kg as a single injection and 3 mg/kg as a total; format: functional, Mus musculus; method in brief: as §1
P388 [13] = assay: In vivo antitumor activity against P388 leukemia cells at a dose of 0.75 mg/kg as a single injection and 1.5 mg/kg as a total; format: functional, Mus musculus; method in brief: as §1
[14] = In vivo antitumor activity at a single dose of 2.5 mg/kg & 7.5 mg/kg total against mammary adenocarcinoma 16C

Question: For O=C1c2cccc(O)c2-c2nn(CCNCCO)c3ccc(NCCNCCO)c1c23, which T/C (P388 [1]) is on record?
Answer: The T/C was 172%.

Question: And the T/C (P388 [2])?
Answer: Its T/C is 221%.

Question: With O=C1c2c(O)cccc2-c2nn(CCNCCO)c3ccc(NCCNCCO)c1c23 [LOSOXANTRONE] as the compound, how does the T/C (P388 [3]) read?
Answer: The T/C was 248%.

Question: And the IC50 (L1210)?
Answer: The IC50 was 5.13 nM.

Question: What about the T-C [4] of the same compound?
Answer: Its T-C is 7 days.

Question: And the T/C (P388 [5])?
Answer: The T/C was 219%.

Question: What about the Gross log kill [6] of the same compound?
Answer: The Gross log kill was 1.9.

Question: And the T-C [7]?
Answer: The T-C was 11.4 days.

Question: And the Gross log kill [8]?
Answer: The Gross log kill was 3.1.

Question: What does the source list for O=C1c2c(O)ccc(O)c2C(=O)c2c(NCCNCCO)ccc(NCCNCCO)c21 [MITOXANTRONE]?
Answer: T-C [9]: 4.1 days; Gross kill [10]: 0.8; T-C [11]: 3 days; T/C (P388 [12]): 278%; T/C (P388 [13]): 231%; Gross kill [14]: 1.1
